ChEMBL document CHEMBL5356968, “Miconazole-like Scaffold is a Promising Lead for Naegleria fowleri-Specific CYP51 Inhibitors” (J Med Chem, 2023)

System: not listed separately
Assay: Drug concentration in C57BL/6 mouse brain at 40 mg/kg, ip measured after 1 hrs by HPLC-ESI-MS/MS analysis
Type: ADME, organism-based
Settings: read-out: Drug uptake

Structure (SMILES) | concentration at 1 h
Fc1ccc([C@@H](Cn2ccnc2)OCc2cc(Cl)cc(Cl)c2)cc1 | 232 ng/g

System: Naegleria fowleri
Assay: Antiprotozoal activity against Naegleria fowleri
Type: functional, organism-based
Settings: not given
Procedure, shortened: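 N. fowleri European KUL trophozoites, axenic in Nelson's medium + 10% FBS at 37 °C, harvested in log phase. Single-point screen at 10 μM in duplicate (2,500 amoebae/well). Dose–response in triplicate, serial dilution 50 to 0.39 μM (10,000 amoebae/well). 48 h at 37 °C; viability by CellTiter-Glo luminescence.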

Structure (SMILES) | EC50
CCC(C)n1ncn(-c2ccc(N3CCN(c4ccc(OCC5COC(Cn6cncn6)(c6ccc(Cl)cc6Cl)O5)cc4)CC3)cc2)c1=O (stereo not given) [ITRACONAZOLE] | ≤ 10 µM
CC[C@@H]([C@H](C)O)n1ncn(-c2ccc(N3CCN(c4ccc(OC[C@@H]5CO[C@@](Cn6cncn6)(c6ccc(F)cc6F)C5)cc4)CC3)cc2)c1=O [POSACONAZOLE] | ≤ 10 µM

System: not listed separately
Assay: Drug concentration in C57BL/6 mouse plasma at 40 mg/kg, ip measured after 1 hrs by HPLC-ESI-MS/MS analysis
Type: ADME, organism-based
Settings: not given

Structure (SMILES) | concentration at 1 h
Fc1ccc([C@@H](Cn2ccnc2)OCc2cc(Cl)cc(Cl)c2)cc1 | 656 ng/mL
FC(F)(F)c1cccc(CO[C@H](Cn2ccnc2)c2ccc(Cl)cc2Cl)c1 | 37 ng/mL

System: Naegleria fowleri
Assay: Antiprotozoal activity against Naegleria fowleri European KUL assessed as inhibition of parasite growth at 10 uM incubated for 48 hrs by CellTiter-Glo luminescent cell viability assay relative to control
Type: functional
Settings: not given
Procedure, shortened: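 Axenic N. fowleri KUL trophozoites from log-phase culture in Nelson's medium with 10% FBS at 37 °C. Primary screen run in duplicate at 10 μM, 2,500 amoebae/well in 384-well format. Plates incubated 48 h at 37 °C, then viability read by CellTiter-Glo luminescence. BSL-2 handling.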

Structure (SMILES) | inhibition at 10 µM
COc1ccc(C(Cc2ccc(Cl)cc2)n2ccnc2)cc1 (stereo not given) | ≥ 50%
CC(C)c1cccc(NC(=O)OC(Cn2ccnc2)c2ccccc2)c1 (stereo not given) | ≥ 50%
COc1ccc(CC(c2ccc(OC)cc2)n2ccnc2)cc1 (stereo not given) | ≥ 50%
COc1ccc(C(Cc2ccc(-n3cccc3)cc2)n2ccnc2)cc1 (stereo not given) | ≥ 50%
Clc1ccc(-n2ccc(C(c3ccccc3)n3ccnc3)c2)cc1 (stereo not given) | ≥ 50%
O=C(OC(Cn1ccnc1)c1ccccc1)c1cccc(C(F)(F)F)c1 (stereo not given) | ≥ 50%
O=C(Nc1ccc(N2CCN(c3ccc(Cl)cc3)CC2)cc1)OC(Cn1ccnc1)c1ccc(F)cc1 (stereo not given) | ≥ 50%
Clc1ccc(C(c2ccn(-c3ccc(Cl)cc3)c2)n2ccnc2)cc1 (stereo not given) | ≥ 50%
O=C(OC(Cn1ccnc1)c1ccc(F)cc1)c1cccc(C(F)(F)F)c1 (racemic) | ≥ 50%

System: Naegleria fowleri
Assay: Antiprotozoal activity against Naegleria fowleri European KUL assessed as inhibition of parasite growth incubated for 48 hrs by CellTiter-Glo luminescent cell viability assay
Type: functional, organism-based
Settings: not given

Structure (SMILES) | EC50
OC(Cn1cncn1)(Cn1cncn1)c1ccc(F)cc1F [FLUCONAZOLE] | 13.9 µM
